Results published in ChEMBL document CHEMBL4428123, “Synthesis of phenylpiperazine derivatives of 1,4-benzodioxan as selective COX-2 inhibitors and anti-inflammatory agents” (Bioorg Med Chem, 2016).

Tests used:
Rattus norvegicus [1] = assay: Anti-inflammatory activity in rat assessed as inhibition of carrageenan-induced paw edema at 10 mg/kg, po administered 30 mins before carrageenan challenge measured after 3 hrs relative to control; assay type: functional
Outline: (§1)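 Male rats were dosed orally with agents suspended in 0.5% Na CMC, 30 min before 0.1 mL of 1% (w/v) carrageenan was injected into the right hind paw. Thickness of both paws was measured 1, 3 and 5 h after injection. Activity was calculated as percent decrease in edema thickness relative to the carrageenan-induced edema. Data given as mean ± SD with non-parametric comparison, P < 0.05.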

Rattus norvegicus [2] = assay: Anti-inflammatory activity in rat assessed as inhibition of carrageenan-induced paw edema at 10 mg/kg, po administered 30 mins before carrageenan challenge measured after 1 hr relative to control; assay type: functional; outline: as §1
Rattus norvegicus [3] = assay: Anti-inflammatory activity in rat assessed as inhibition of carrageenan-induced paw edema at 10 mg/kg, po administered 30 mins before carrageenan challenge measured after 5 hrs relative to control; assay type: functional; outline: as §1
Rattus norvegicus [4] = assay: Analgesic activity in rat assessed as pain threshold time at 10 mg/kg, po measured at 1 hr post dose by hot plate method (reference value: 19.1 to 21.2 sec); assay type: functional
Rattus norvegicus [5] = assay: Analgesic activity in rat assessed as pain threshold time at 10 mg/kg, po measured at 1.5 hrs post dose by hot plate method (reference value: 19.1 to 21.2 sec); assay type: functional
Rattus norvegicus [6] = assay: Analgesic activity in rat assessed as pain threshold time at 10 mg/kg, po measured at 0.5 hr post dose by hot plate method (reference value: 19.1 to 21.2 sec); assay type: functional
Rattus norvegicus [7] = assay: Anti-inflammatory activity in po dosed rat assessed as inhibition of carrageenan-induced paw edema administered 30 mins before carrageenan challenge measured after 1 to 5 hrs; assay type: functional, organism-based; outline: as §1
[8] = Ulcerogenecity in rat carrageenan-induced inflammation model assessed as stomach mucosal damage by measuring lesions at 5 to 20 mg/kg, po administered 30 mins before carrageenan challenge measured after 1 to 5 hrs by macroscopic analysis; assay type: ADME, organism-based; details: in vivo
Rattus norvegicus [9] = assay: Anti-inflammatory activity in rat assessed as inhibition of carrageenan-induced paw edema at 20 mg/kg, po administered 30 mins before carrageenan challenge measured after 5 hrs relative to control; assay type: functional; outline: as §1
Rattus norvegicus [10] = assay: Anti-inflammatory activity in rat assessed as inhibition of carrageenan-induced paw edema at 20 mg/kg, po administered 30 mins before carrageenan challenge measured after 3 hrs relative to control; assay type: functional; outline: as §1
[11] = molecular target: T1, Prostaglandin G/H synthase 1 (Ovis aries, UniProt P05979); assay: Inhibition of ovine COX1 by enzyme immunoassay
T1 sequence (P05979 whole entry): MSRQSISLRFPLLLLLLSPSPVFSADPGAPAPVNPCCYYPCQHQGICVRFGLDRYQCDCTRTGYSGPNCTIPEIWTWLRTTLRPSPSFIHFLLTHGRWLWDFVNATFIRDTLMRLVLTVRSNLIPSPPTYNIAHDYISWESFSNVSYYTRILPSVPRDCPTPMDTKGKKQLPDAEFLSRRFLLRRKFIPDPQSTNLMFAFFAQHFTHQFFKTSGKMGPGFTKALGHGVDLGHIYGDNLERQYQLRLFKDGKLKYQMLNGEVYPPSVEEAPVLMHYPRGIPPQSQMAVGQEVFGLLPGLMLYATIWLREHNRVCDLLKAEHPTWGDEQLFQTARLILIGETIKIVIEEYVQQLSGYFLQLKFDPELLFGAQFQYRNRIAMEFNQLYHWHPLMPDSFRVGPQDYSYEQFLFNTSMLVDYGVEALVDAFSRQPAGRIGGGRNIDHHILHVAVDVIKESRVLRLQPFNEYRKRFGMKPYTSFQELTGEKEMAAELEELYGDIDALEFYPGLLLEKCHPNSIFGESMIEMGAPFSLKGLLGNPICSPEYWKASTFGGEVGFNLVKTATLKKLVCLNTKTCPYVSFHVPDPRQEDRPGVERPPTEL

Rattus norvegicus [12] = assay: Anti-inflammatory activity in rat assessed as inhibition of carrageenan-induced paw edema at 20 mg/kg, po administered 30 mins before carrageenan challenge measured after 1 hr relative to control; assay type: functional; outline: as §1
Rattus norvegicus [13] = assay: Anti-inflammatory activity in rat assessed as inhibition of carrageenan-induced paw edema at 5 mg/kg, po administered 30 mins before carrageenan challenge measured after 3 hrs relative to control; assay type: functional; outline: as §1
Rattus norvegicus [14] = assay: Anti-inflammatory activity in rat assessed as inhibition of carrageenan-induced paw edema at 5 mg/kg, po administered 30 mins before carrageenan challenge measured after 5 hrs relative to control; assay type: functional; outline: as §1
Rattus norvegicus [15] = assay: Anti-inflammatory activity in rat assessed as inhibition of carrageenan-induced paw edema at 5 mg/kg, po administered 30 mins before carrageenan challenge measured after 1 hr relative to control; assay type: functional; outline: as §1

Compound: COc1cccc(N2CCN(Cc3ccc4c(c3)OCCO4)CC2)c1
- inhibition in vivo at 10 mg/kg (Rattus norvegicus [1]): 62%
- inhibition in vivo at 10 mg/kg (Rattus norvegicus [2]): 45%
- inhibition in vivo at 10 mg/kg (Rattus norvegicus [3]): 40%

Compound: Fc1ccc(N2CCN(Cc3ccc4c(c3)OCCO4)CC2)cc1
- inhibition in vivo at 10 mg/kg (Rattus norvegicus [1]): 82%
- Time (Rattus norvegicus [4]): 20.7 s
- Time (Rattus norvegicus [5]): 19.9 s
- inhibition in vivo at 10 mg/kg (Rattus norvegicus [2]): 62%
- Time (Rattus norvegicus [6]): 21.5 s
- inhibition in vivo at 10 mg/kg (Rattus norvegicus [3]): 57%

Compound: COc1ccc(N2CCN(Cc3ccc4c(c3)OCCO4)CC2)cc1
- inhibition in vivo at 10 mg/kg (Rattus norvegicus [1]): 88%
- Time (Rattus norvegicus [4]): 23.3 s
- Time (Rattus norvegicus [5]): 22.3 s
- inhibition in vivo at 10 mg/kg (Rattus norvegicus [2]): 71%
- Time (Rattus norvegicus [6]): 24.6 s
- inhibition in vivo at 10 mg/kg (Rattus norvegicus [3]): 63%

Compound: Clc1cccc(N2CCN(Cc3ccc4c(c3)OCCO4)CC2)c1Cl
- inhibition in vivo at 10 mg/kg (Rattus norvegicus [1]): 28%
- inhibition in vivo at 10 mg/kg (Rattus norvegicus [2]): 18%
- inhibition in vivo at 10 mg/kg (Rattus norvegicus [3]): 13%

Compound: Cc1ccc(N2CCN(Cc3ccc4c(c3)OCCO4)CC2)c(C)c1
- inhibition in vivo at 10 mg/kg (Rattus norvegicus [1]): 28%
- inhibition in vivo at 10 mg/kg (Rattus norvegicus [2]): 16%
- inhibition in vivo at 10 mg/kg (Rattus norvegicus [3]): 11%

Compound: Clc1cccc(N2CCN(Cc3ccc4c(c3)OCCO4)CC2)c1
- inhibition in vivo at 10 mg/kg (Rattus norvegicus [1]): 37%
- inhibition in vivo at 10 mg/kg (Rattus norvegicus [2]): 31%
- inhibition in vivo at 10 mg/kg (Rattus norvegicus [3]): 24%

Compound: c1ccc(C(c2ccccc2)N2CCN(Cc3ccc4c(c3)OCCO4)CC2)cc1
- inhibition in vivo at 10 mg/kg (Rattus norvegicus [1]): 27%
- inhibition in vivo at 10 mg/kg (Rattus norvegicus [2]): 15%
- inhibition in vivo at 10 mg/kg (Rattus norvegicus [3]): 19%

Compound: c1ccc(N2CCN(Cc3ccc4c(c3)OCCO4)CC2)nc1
- inhibition in vivo at 10 mg/kg (Rattus norvegicus [1]): 55%
- inhibition in vivo at 10 mg/kg (Rattus norvegicus [2]): 40%
- inhibition in vivo at 10 mg/kg (Rattus norvegicus [3]): 35%

Compound: c1ccc(N2CCN(Cc3ccc4c(c3)OCCO4)CC2)cc1
- inhibition in vivo at 10 mg/kg (Rattus norvegicus [1]): 35%
- inhibition in vivo at 10 mg/kg (Rattus norvegicus [2]): 28%
- inhibition in vivo at 10 mg/kg (Rattus norvegicus [3]): 25%

Compound: O=C(O)Cc1ccccc1Nc1c(Cl)cccc1Cl [DICLOFENAC]
- inhibition in vivo at 10 mg/kg (Rattus norvegicus [1]): 79 to 80%
- Time (Rattus norvegicus [4]): 23.5 s
- Time (Rattus norvegicus [5]): 22.3 s
- inhibition in vivo at 10 mg/kg (Rattus norvegicus [2]): 41 to 42%
- Time (Rattus norvegicus [6]): 24.1 s
- inhibition in vivo at 10 mg/kg (Rattus norvegicus [3]): 50 to 52%

Compound: FC(F)(F)c1cccc(N2CCN(Cc3ccc4c(c3)OCCO4)CC2)c1
- inhibition (Rattus norvegicus [7]): Dose-dependent effect
- inhibition in vivo at 10 mg/kg (Rattus norvegicus [1]): 91 to 92%
- Activity [8]: Non-Toxic
- inhibition in vivo at 20 mg/kg (Rattus norvegicus [9]): 75%
- inhibition in vivo at 20 mg/kg (Rattus norvegicus [10]): 95%
- IC50 [11]: 8.35 µM
- Time (Rattus norvegicus [4]): 24.7 s
- inhibition in vivo at 20 mg/kg (Rattus norvegicus [12]): 78%
- inhibition in vivo at 5 mg/kg (Rattus norvegicus [13]): 73%
- Time (Rattus norvegicus [5]): 23.1 s
- inhibition in vivo at 10 mg/kg (Rattus norvegicus [2]): 76 to 78%
- Time (Rattus norvegicus [6]): 26.4 s
- inhibition in vivo at 5 mg/kg (Rattus norvegicus [14]): 50%
- inhibition in vivo at 10 mg/kg (Rattus norvegicus [3]): 68%
- inhibition in vivo at 5 mg/kg (Rattus norvegicus [15]): 56%

Compound: O=[N+]([O-])c1ccc(N2CCN(Cc3ccc4c(c3)OCCO4)CC2)cc1
- inhibition in vivo at 10 mg/kg (Rattus norvegicus [1]): 79%
- Time (Rattus norvegicus [4]): 22.6 s
- Time (Rattus norvegicus [5]): 21.2 s
- inhibition in vivo at 10 mg/kg (Rattus norvegicus [2]): 68%
- Time (Rattus norvegicus [6]): 23.4 s
- inhibition in vivo at 10 mg/kg (Rattus norvegicus [3]): 65%
